According to ChEMBL document CHEMBL3045854, “Antifungal activity of 4-methyl-6-alkyl-2H-pyran-2-ones” (2006):
Converted amounts (≈) assume the structure as drawn. The source made the active and inactive calls. The calls are words filed in the database; no cut-off is given here.

What was measured:
Pythium aphanidermatum = experiment: Antifungal activity against Pythium aphanidermatum assessed as inhibition of fungal growth; format: functional; settings: read-out: ED50 (the source's name)
In short: (§1)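 Poisoned food technique on PDA, final 250, 125, 100, 50, 25 and 10 µg/mL, diluted in acetone from a 1000 µg/mL stock; acetone-only control. A 5 mm × 5 mm plug from the growing edge of a 2-week-old colony was placed at plate centre and incubated at 28 °C until control plates were nearly fully grown. Colony diameter was measured; four replicates per treatment. Inhibition was Abbott-corrected and ED50 taken by probit analysis.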

Macrophomina phaseolina [1] = experiment: Antifungal activity against Macrophomina phaseolina assessed as inhibition of fungal growth; format: functional; settings: read-out: ED50 (the source's name); in short: as §1
Macrophomina phaseolina [2] = experiment: Antifungal activity against Rhizoctonia bataticola assessed as inhibition of fungal growth; format: functional; settings: read-out: ED50 (the source's name); in short: as §1
[3] = tested on: Globisporangium debaryanum; experiment: Antifungal activity against Pythium debaryanum assessed as inhibition of fungal growth; format: functional; settings: read-out: ED50 (the source's name); in short: as §1
Rhizoctonia solani = experiment: Antifungal activity against Rhizoctonia solani Nees assessed as inhibition of fungal growth; format: functional; settings: read-out: ED50 (the source's name); in short: as §1
Athelia rolfsii [4] = experiment: Antifungal activity against Athelia rolfsii assessed as inhibition of fungal growth; format: functional; settings: Agroathelia rolfsii; read-out: ED50 (the source's name); in short: as §1
Athelia rolfsii [5] = experiment: Antifungal activity against Athelia rolfsii in tomato plants grown on fungal infested soil assessed as healthy tomato plants stands at 0.728 mL ai/150 cm3 of soil measured 35 days after transplanting; format: functional, Agroathelia rolfsii
In short: (§2)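 Greenhouse tomato seedlings in sieved, autoclaved composted soil infested with S. rolfsii chlamydospore inoculum (potato dextrose broth, 27 °C 7 days, then water, 20 °C 3-4 weeks; 10 flasks per 2.5 kg soil; incubated ~25 °C 5-7 days). Moistened infested soil treated with fungicide per 150 cm3 soil. Checks were uninfested soil and untreated infested soil. Wilting and mortality scored weekly to 35 days; proportion symptomless plants; repeated-measures ANOVA.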

Athelia rolfsii [6] = experiment: Antifungal activity against Athelia rolfsii in tomato plants grown on fungal infested soil assessed as healthy tomato plants stands at 0.364 mL ai/150 cm3 of soil measured 35 days after transplanting; format: functional, Agroathelia rolfsii; in short: as §2
Athelia rolfsii [7] = experiment: Antifungal activity against Athelia rolfsii in tomato plants grown on fungal infested soil assessed as healthy tomato plants stands at 1.46 mL ai/150 cm3 of soil measured 35 days after transplanting; format: functional, Agroathelia rolfsii; in short: as §2
Athelia rolfsii [8] = experiment: Antifungal activity against Athelia rolfsii in tomato plants grown on fungal infested soil assessed as healthy tomato plants stands at 1 % aqueous emulsion of compound measured 35 days after transplanting; format: functional, organism-based; settings: Agroathelia rolfsii
In short: (§3)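 Tomato greenhouse test. S. rolfsii was grown in potato dextrose broth, then held in water at 20 °C for 3-4 weeks. Inoculum was mixed into autoclaved composted soil (10 flasks per 2.5 kg) and kept about 5-7 days at roughly 25 °C. Aqueous emulsion was incorporated at 5.0 mL per 150 cm3 of soil. Wilting and mortality were scored weekly after transplanting and given as the proportion of symptomless plants. Controls were uninfested soil and infested untreated soil; analysed as repeated measures ANOVA.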

Athelia rolfsii [9] = experiment: Antifungal activity against Athelia rolfsii in tomato plants grown on fungal infested soil assessed as healthy tomato plants stands at 5 % aqueous emulsion of compound measured 35 days after transplanting; format: functional, Agroathelia rolfsii; in short: as §3
Athelia rolfsii [10] = experiment: Antifungal activity against Athelia rolfsii in tomato plants grown on fungal infested soil assessed as healthy tomato plants stands at 10 % aqueous emulsion of compound measured 35 days after transplanting; format: functional, Agroathelia rolfsii; in short: as §3
Athelia rolfsii [11] = experiment: Antifungal activity against Athelia rolfsii in tomato plants grown on fungal infested soil assessed as healthy tomato plants stands at 1 % aqueous emulsion of compound measured 7 days after transplanting; format: functional, Agroathelia rolfsii; in short: as §3

| SMILES | EC50 (Pythium aphanidermatum) | EC50 (Macrophomina phaseolina [1]) | EC50 (Macrophomina phaseolina [2]) | EC50 [3] | EC50 (Rhizoctonia solani) | EC50 (Athelia rolfsii [4]) | Activity (Athelia rolfsii [5]) | Activity (Athelia rolfsii [6]) | Activity (Athelia rolfsii [7]) | Activity (Athelia rolfsii [8]) | Activity (Athelia rolfsii [9]) | Activity (Athelia rolfsii [10]) | Activity (Athelia rolfsii [11]) |
| --- | --- | --- | --- | --- | --- | --- | --- | --- | --- | --- | --- | --- | --- |
| CCCCCCCCc1cc(C)cc(=O)o1 | 124 µg/mL (≈ 557 µM) | 164 µg/mL (≈ 737 µM) | 132 µg/mL (≈ 595 µM) | 175 µg/mL (≈ 786 µM) | 116 µg/mL (≈ 521 µM) | 122 µg/mL (≈ 548 µM) | – | – | – | – | – | – | – |
| CCCCCCCc1cc(C)cc(=O)o1 | 74.6 µg/mL (≈ 358 µM) | 82.2 µg/mL (≈ 394 µM) | 47 µg/mL (≈ 226 µM) | 71.7 µg/mL (≈ 344 µM) | 45 µg/mL (≈ 216 µM) | 30.7 µg/mL (≈ 147 µM) | – | – | – | – | – | – | – |
| CCCCC(CC)c1cc(C)cc(=O)o1 (stereo not given) | 277 µg/mL (≈ 1330 µM) | 262 µg/mL (≈ 1260 µM) | 303 µg/mL (≈ 1460 µM) | 151 µg/mL (≈ 725 µM) | 184 µg/mL (≈ 882 µM) | 349 µg/mL (≈ 1680 µM) | – | – | – | – | – | – | – |
| Cc1cc(CCl)oc(=O)c1 | 122 µg/mL (≈ 769 µM) | 72.1 µg/mL (≈ 455 µM) | 111 µg/mL (≈ 701 µM) | 102 µg/mL (≈ 643 µM) | 22.8 µg/mL (≈ 143 µM) | 46.9 µg/mL (≈ 296 µM) | – | – | – | – | – | – | – |
| CCCCc1cc(C)cc(=O)o1 | 227 µg/mL (≈ 1370 µM) | 235 µg/mL (≈ 1410 µM) | 212 µg/mL (≈ 1280 µM) | 143 µg/mL (≈ 859 µM) | 50.1 µg/mL (≈ 301 µM) | 78 µg/mL (≈ 469 µM) | – | – | – | – | – | – | – |
| Cc1cc(C)oc(=O)c1 | 451 µg/mL (≈ 3630 µM) | 824 µg/mL (≈ 6630 µM) | 1190 µg/mL (≈ 9550 µM) | 1140 µg/mL (≈ 9190 µM) | 493 µg/mL (≈ 3970 µM) | 713 µg/mL (≈ 5740 µM) | – | – | – | – | – | – | – |
| C=C(C)c1cc(C)cc(=O)o1 | 337 µg/mL (≈ 2240 µM) | 338 µg/mL (≈ 2250 µM) | 374 µg/mL (≈ 2490 µM) | 189 µg/mL (≈ 1260 µM) | 206 µg/mL (≈ 1370 µM) | 180 µg/mL (≈ 1200 µM) | – | – | – | – | – | – | – |
| COCC(=O)N(c1c(C)cccc1C)C(C)C(=O)OC (stereo not given) [METALAXYL] | – | – | – | – | – | – | 60 µg/mL | 34.3 µg/mL | 90.3 µg/mL | – | – | – | – |
| CCCCC(O)(Cn1cncn1)c1ccc(Cl)cc1Cl (stereo not given) [HEXACONAZOLE] | 8.47 µg/mL (≈ 27 µM) | 10.5 µg/mL (≈ 33.5 µM) | 4.36 µg/mL (≈ 13.9 µM) | 12.3 µg/mL (≈ 39.1 µM) | 13 µg/mL (≈ 41.2 µM) | 18.3 µg/mL (≈ 58.4 µM) | – | – | – | – | – | – | – |
| CCCCCCCCCCc1cc(C)cc(=O)o1 | 287 µg/mL (≈ 1150 µM) | 548 µg/mL (≈ 2190 µM) | 649 µg/mL (≈ 2590 µM) | 594 µg/mL (≈ 2370 µM) | 267 µg/mL (≈ 1070 µM) | 562 µg/mL (≈ 2250 µM) | – | – | – | – | – | – | – |
| Cc1cc(C(C)C)oc(=O)c1 | 475 µg/mL (≈ 3120 µM) | 1210 µg/mL (≈ 7930 µM) | 403 µg/mL (≈ 2650 µM) | 437 µg/mL (≈ 2870 µM) | 437 µg/mL (≈ 2870 µM) | 313 µg/mL (≈ 2060 µM) | – | – | – | – | – | – | – |
| Cc1cc(CC(C)C)oc(=O)c1 | 52.4 µg/mL (≈ 315 µM) | 47.3 µg/mL (≈ 284 µM) | 68.4 µg/mL (≈ 412 µM) | 37 µg/mL (≈ 223 µM) | 48.7 µg/mL (≈ 293 µM) | 39.5 µg/mL (≈ 237 µM) | – | – | – | – | – | – | – |
| CCCCCc1cc(C)cc(=O)o1 | 39.1 µg/mL (≈ 217 µM) | 36.8 µg/mL (≈ 204 µM) | 34.2 µg/mL (≈ 190 µM) | 20.6 µg/mL (≈ 114 µM) | 34.5 µg/mL (≈ 191 µM) | 22.4 µg/mL (≈ 125 µM) | – | – | – | – | – | – | – |
| CC(C)=Cc1cc(C)cc(=O)o1 | 206 µg/mL (≈ 1250 µM) | 377 µg/mL (≈ 2300 µM) | 328 µg/mL (≈ 2000 µM) | 264 µg/mL (≈ 1610 µM) | 286 µg/mL (≈ 1740 µM) | 323 µg/mL (≈ 1960 µM) | – | – | – | – | – | – | – |
| CCc1cc(C)cc(=O)o1 | 408 µg/mL (≈ 2950 µM) | 267 µg/mL (≈ 1940 µM) | 626 µg/mL (≈ 4530 µM) | 580 µg/mL (≈ 4200 µM) | 690 µg/mL (≈ 5000 µM) | 665 µg/mL (≈ 4820 µM) | – | – | – | – | – | – | – |
| CCCCCCc1cc(C)cc(=O)o1 | 16.6 µg/mL (≈ 85.5 µM) | 31 µg/mL (≈ 159 µM) | 24.5 µg/mL (≈ 126 µM) | 14.9 µg/mL (≈ 76.7 µM) | 18.7 µg/mL (≈ 96 µM) | 15.1 µg/mL (≈ 77.7 µM) | – | – | – | inactive | > 60% | 92.4% | 20% |
| C/C=C/c1cc(C)cc(=O)o1 | 102 µg/mL (≈ 680 µM) | 276 µg/mL (≈ 1840 µM) | 361 µg/mL (≈ 2400 µM) | 95.5 µg/mL (≈ 636 µM) | 294 µg/mL (≈ 1950 µM) | 404 µg/mL (≈ 2690 µM) | – | – | – | – | – | – | – |
| CCCc1cc(C)cc(=O)o1 | 573 µg/mL (≈ 3760 µM) | 329 µg/mL (≈ 2160 µM) | 562 µg/mL (≈ 3700 µM) | 288 µg/mL (≈ 1890 µM) | 149 µg/mL (≈ 982 µM) | 251 µg/mL (≈ 1650 µM) | – | – | – | – | – | – | – |
| CCCCCCCCCc1cc(C)cc(=O)o1 | 204 µg/mL (≈ 863 µM) | 352 µg/mL (≈ 1490 µM) | 213 µg/mL (≈ 900 µM) | 284 µg/mL (≈ 1200 µM) | 130 µg/mL (≈ 551 µM) | 397 µg/mL (≈ 1680 µM) | – | – | – | – | – | – | – |
